Data taken from BindingDB's records for doi:10.1021/acs.jmedchem.5b01762 (University of Illinois At Chicago, 2016).

Key:
[1] = target: T1, DNA repair protein RAD51 homolog 1 (Homo sapiens, UniProt Q06609); assay: Inhibition of human N-terminal 6-histidine/Avi-tagged recombinant RAD51 expressed in Escherichia coli BL21(DE3) assessed as D-loop formation using 5'-32P-labeled 90-mer ssDNA as substrate preincubated for 10 mins followed by substrate addition with subsequent incubation with substrate for 5 mins measured after 20 mins in presence of supercoiled pRS306 dsDNA by agarose gel electrophoresis
T1 sequence (Q06609 whole entry): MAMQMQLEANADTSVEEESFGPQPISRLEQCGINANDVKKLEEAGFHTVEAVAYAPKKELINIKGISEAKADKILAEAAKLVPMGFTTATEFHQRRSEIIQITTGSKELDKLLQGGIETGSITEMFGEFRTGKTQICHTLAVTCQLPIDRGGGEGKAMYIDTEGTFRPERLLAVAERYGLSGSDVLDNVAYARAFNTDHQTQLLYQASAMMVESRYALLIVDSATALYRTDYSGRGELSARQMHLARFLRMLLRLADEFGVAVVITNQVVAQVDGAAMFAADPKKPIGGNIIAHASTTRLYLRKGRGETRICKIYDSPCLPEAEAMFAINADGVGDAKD

[2] = target: T1, DNA repair protein RAD51 homolog 1; assay: Inhibition of Escherichia coli BL21(DE3) expressing human N-terminal 6-histidine/Avi-tagged RAD51 binding to 5'-Alexa488-oligo-dT45 ssDNA preincubated for 40 mins followed by substrate addition measured after 40 mins by fluorescence polarization based microplate method
Outline: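 Human RAD51 preincubated with compound in DMSO at 37 °C for 40 min, then 5'-Alexa488-oligo-dT45 added and incubated another 40 min at 37 °C. Buffer: 20 mM HEPES pH 7.5, 2 mM ATP, 10 mM MgCl2, 0.1 mM TCEP. IC50 from least-squares dose–response fits with standard error.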

- IC50 [1]: > 100 µM
- IC50 [2]: > 100 µM
SMILES: COc1ccc2c(c1)NC(c1ccc(N(C)C)cc1)c1cccn1-2 (configuration not stated)
